Results taken from ChEMBL document CHEMBL6071149, “Synthesis and photo-induced anticancer activity of new 2-phenylethenyl-1H-benzo[e]indole dyes” (Eur J Med Chem, 2024).
pEC50: −log10 of the molar value. The source made the active and inactive calls.

Legend:
G-361 [1] = assay: Cytotoxicity against human G361 cells under dark condition measured after 72 hrs by MTT assay; format: functional, cell-based; conditions: G-361, 72 h
Procedure, shortened: (§1)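 Cells grown in phenol red-free DMEM with 10 % FBS, penicillin/streptomycin, 37 °C, 5 % CO₂. Compound added 24 h after plating and incubated 4 h. Irradiated cells received 414 nm LED light at 20 mW/cm², 10 J/cm², then were incubated 20 h or 68 h more. Dark plates were run in parallel without irradiation. MTT was added for 4 h, formazan dissolved in 10 % SDS, absorbance read at 570 nm. EC50 ± SD.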

G-361 [2] = assay: Cytotoxicity against human G361 cells pretreated for 4 hrs followed by light irradiation of 10 J/cm2 at 414 nm measured after 68 hrs by MTT assay; format: functional, cell-based; conditions: G-361, light or radiation study; procedure, shortened: as §1
G-361 [3] = assay: Cytotoxicity against human G361 cells pretreated for 4 hrs followed by light irradiation of 10 J/cm2 at 414 nm measured after 20 hrs by MTT assay; format: functional, cell-based; conditions: G-361, light or radiation study; procedure, shortened: as §1
[4] = Cytotoxicity against ARN-8 cells-derived from human A375 cells pretreated for 4 hrs followed by light irradiation of 10 J/cm2 at 414 nm measured after 20 hrs by MTT assay; format: functional, cell-based; conditions: ARN-8 cell, light or radiation study; procedure, shortened: as §1
G-361 [5] = assay: Induction of ROS production in human G361 cells pretreated for 4 hrs followed by light irradiation of 5 to 10 J/cm2 measured immediately by CM-H2DCFA probe based analysis; format: functional, cell-based; conditions: dose <= 4.0 µM
Procedure, shortened: (§2)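 Cells loaded next day with 5 µM CM-H₂DCFDA for 30 min, then placed in prewarmed PBS with 5 mM glucose. Compound exposure 4 h, followed by 414 nm irradiation at 5 or 10 J/cm²; dark samples run in parallel. Fluorescence read immediately at 492/530 nm. NAC (5 mM) pretreatment for 10 min gave negative controls. RFU normalised to untreated dark control.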

ARN-8 cell [6] = assay: Induction of ROS production in human ARN-8 cells-derived from human A375 cells pretreated for 4 hrs followed by light irradiation of 5 to 10 J/cm2 measured immediately by CM-H2DCFA probe based analysis; format: functional; conditions: dose <= 4.0 µM; procedure, shortened: as §2
G-361 [7] = assay: Induction of ROS production in human G361 cells upto 4 uM treated for 4 hrs under dark condition by CM-H2DCFA probe based analysis; format: functional, cell-based; procedure, shortened: as §2
ARN-8 cell [8] = assay: Induction of ROS production in human ARN-8 cells-derived from human A375 cells upto 4 uM pretreated for 4 hrs followed by light irradiation of 5 to 10 J/cm2 measured immediately in presence of N-acetylcysteine by CM-H2DCFA probe based analysis; format: functional; procedure, shortened: as §2
ARN-8 cell [9] = assay: Induction of ROS production in human ARN-8 cells-derived from human A375 cells assessed as increase in singlet oxygen level upto 4 uM pretreated for 4 hrs followed by replacement of medium containing probe without compound for 30 mins and subsequent light irradiation of 5 to 10 J/cm2 measured immediately by DHR-123 probe based analysis; format: functional
Procedure, shortened: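 Compound exposure 4 h, then medium replaced with PBS containing 5 µM DHR123 probe for 30 min. Probe removed, cells in PBS irradiated at 5 or 10 J/cm², dark samples in parallel. Fluorescence read immediately at 490/525 nm.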

G-361 [10] = assay: Induction of oxidative stress in human G361 cells assessed as increase in HO-1 level upto 4 uM under dark condition by immunoblot analysis; format: functional, cell-based
ARN-8 cell [11] = assay: Induction of oxidative stress in human ARN-8 cells-derived from human A375 cells assessed as increase in HO-1 level upto 4 uM under dark condition by immunoblot analysis; format: functional, cell-based
G-361 [12] = assay: Induction of apoptosis in human G361 cells assessed as increase in cleaved pro-caspase-9 level upto 4 uM pretreated for 4 hrs followed by light irradiation of 10 J/cm2 at 414 nm measured after 20 hrs by Western blot analysis; format: functional, cell-based; conditions: time 24.0 hrs
Procedure, shortened: (§3)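 Compound exposure 4 h, then 414 nm irradiation, then 20 h further incubation. Lysates made in RIPA buffer, separated by SDS-PAGE and blotted to nitrocellulose. Primary antibodies in TBS with 4 % BSA and 0.1 % Tween 20, incubated overnight. Peroxidase secondary antibody with chemiluminescent detection. GAPDH served as loading control.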

ARN-8 cell [13] = assay: Induction of apoptosis in human ARN-8 cells-derived from human A375 cells assessed as increase in cleaved pro-caspase-9 level upto 4 uM pretreated for 4 hrs followed by light irradiation of 10 J/cm2 at 414 nm measured after 20 hrs by Western blot analysis; format: functional, cell-based; conditions: time 24.0 hrs; procedure, shortened: as §3
ARN-8 cell [14] = assay: Induction of apoptosis in human ARN-8 cells-derived from human A375 cells assessed as decrease in Bcl-2 level upto 4 uM pretreated for 4 hrs followed by light irradiation of 10 J/cm2 at 414 nm measured after 20 hrs by Western blot analysis; format: functional, cell-based; conditions: time 24.0 hrs; procedure, shortened: as §3
ARN-8 cell [15] = assay: Upregulation of Mcl-1 level in human ARN-8 cells-derived from human A375 cells upto 4 uM pretreated for 4 hrs followed by light irradiation of 10 J/cm2 at 414 nm measured after 20 hrs by Western blot analysis; format: functional, cell-based; conditions: time 24.0 hrs; procedure, shortened: as §3
G-361 [16] = assay: Induction of cell cycle arrest in human G361 cells assessed as increase in cell population at sub-G1 phase at 0.5 to 1 uM pretreated for 4 hrs followed by light irradiation of upto 10 J/cm2 at 414 nm measured after 20 hrs by flow cytometry; format: functional, cell-based; conditions: dose 0.5-1 µM, time 24.0 hrs
Procedure, shortened: (§4)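 Compound exposure 4 h (0.5 or 1 µM), then irradiation at increasing blue-light doses, then 20 h further incubation. Cells stained with propidium iodide; DNA content measured by flow cytometry with a 488 nm laser. Cell-cycle and subG1 distributions analysed.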

ARN-8 cell [17] = assay: Induction of cell cycle arrest in human ARN-8 cells-derived from human A375 cells assessed as cell accumulation at G2/M phase at 0.5 to 1 uM pretreated for 4 hrs followed by light irradiation of upto 10 J/cm2 at 414 nm measured after 20 hrs by flow cytometry; format: functional, cell-based; conditions: dose 0.5-1 µM, time 24.0 hrs; procedure, shortened: as §4
G-361 [18] = assay: Induction of DNA damage in human G361 cells assessed as increase in H2AX phosphorylation at Ser139 at 0.5 to 1 uM pretreated for 4 hrs followed by light irradiation of upto 10 J/cm2 at 414 nm measured after 20 hrs by Western blot analysis; format: functional, cell-based; conditions: dose 0.5-1 µM, time 24.0 hrs; procedure, shortened: as §3
ARN-8 cell [19] = assay: Induction of DNA damage in human ARN-8 cells-derived from human A375 cells assessed as increase in H2AX phosphorylation at Ser139 at 0.5 to 1 uM pretreated for 4 hrs followed by light irradiation of upto 10 J/cm2 at 414 nm measured after 20 hrs by Western blot analysis; format: functional, cell-based; conditions: dose 0.5-1 µM, time 24.0 hrs; procedure, shortened: as §3
G-361 [20] = assay: Induction of DNA fragmentation in human G361 cells at 0.5 uM pretreated with compound followed by light irradiation of 10 J/cm2 at 414 nm by Comet assay; format: functional, cell-based
Procedure, shortened: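 G361 cells exposed at 0.5 µM and irradiated at indicated 414 nm doses. Cells trypsinized and embedded in 1 % LMP agarose on slides, lysed 1 h in buffer with 1 % Triton X. Cold electrophoresis solution for 40 min, then electrophoresis at 20 V, 350 mA for 20 min. Neutralised twice for 10 min, stained with SYBR Green 15 min. Percent DNA in comet head and tail scored.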

COc1ccc(/C=C/C2=Nc3ccc4ccccc4c3C2(C)C)cc1[N+](=O)[O-]
6.30: pEC50 [4]
active: Activity (G-361 [5]) Dose-Dependent Effect | Activity (ARN-8 cell [6]) Dose-Dependent Effect | Activity (G-361 [10]) | Activity (ARN-8 cell [11]) | Activity (G-361 [12]) | Activity (ARN-8 cell [13]) | Activity (ARN-8 cell [14]) | Activity (ARN-8 cell [15]) | Activity (G-361 [16]) | Activity (ARN-8 cell [17]) | Activity (G-361 [18]) | Activity (ARN-8 cell [19]) | Activity (G-361 [20])
5.25: pEC50 (G-361 [1])
6.22: pEC50 (G-361 [3])
inactive: Activity (G-361 [7]) | Activity (ARN-8 cell [8]) | Activity (ARN-8 cell [9])
6.70: pEC50 (G-361 [2])
